{"source": "paper PMC6997517", "about": "(EBioMedicine, 2020)", "key": {"TLR4 [1]": {"test_system": "TLR4", "assay": "Intracellular NO and ROS", "format": "cell-based, murine", "conditions": "LPS, 50 μM TIP3", "summary_of_the_method": "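RAW264.7 cells seeded at 1 × 10^6 per 6 cm dish and grown overnight. Stimulated with LPS and treated with test compound. Intracellular NO stained with DAF-FM and ROS with DCF-DA. Cellular fluorescence quantified by flow cytometry.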"}, "TLR9": {"test_system": "TLR9", "assay": "TNF-α secretion, CpG-ODN-stimulated RAW264.7 cells", "format": "cell-based, murine", "conditions": "TIP3 at 50 μM", "summary_of_the_method": "(§1)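 RAW264.7 cells seeded at 2 × 10^5/well (96-well) or 5 × 10^5/well (24-well), grown overnight, then treated with test compound. Stimulus: poly(I:C), CpG-ODN (15), FSL-1 (16) or R848 (17). Supernatant cytokines read after 24 h by mouse ELISA kits (IFN-β, IL-6, TNF-α). Cells kept at 37 °C, 5% CO2.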"}, "TLR4 [2]": {"test_system": "TLR4", "assay": "Cytokine ELISA, LPS-stimulated hMNCs", "format": "cell-based, human", "summary_of_the_method": "(§2)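 Commercial human mononuclear cells kept in RPMI 1640 (2·05 mM L-glutamine, 10% FBS, penicillin/streptomycin). Seeded at 2 × 10^5/well and grown overnight. Stimulated with LPS or poly(I:C) alongside test compound. After 24 h, supernatant IL-6 and TNF-α measured by human sandwich ELISA.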"}, "TLR3 [3]": {"test_system": "TLR3", "assay": "Cytokine ELISA, poly", "format": "cell-based, murine", "conditions": "24 h", "summary_of_the_method": "as §1"}, "TLR4 [4]": {"test_system": "TLR4", "assay": "Western blot, LPS-stimulated hPBMCs", "format": "cell-based, human", "summary_of_the_method": "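Total protein extracted with M-PER reagent and quantified by BCA. Membranes incubated with primary antibodies overnight at 4 °C, washed in PBS/0·1% Tween 20, then HRP-conjugated secondary (1:1000) for 2 h. Bands detected by enhanced chemiluminescence, with β-actin as loading reference.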"}, "TLR4 [5]": {"test_system": "TLR4", "assay": "Immunofluorescence confocal microscopy of p-p65, LPS-stimulated RAW264.7 cells", "format": "cell-based, murine", "conditions": "TIP3 50 μM, 1 h before LPS 100 ng/ml", "summary_of_the_method": "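RAW264.7 cells seeded on coverslips (2 × 10^5/well) and grown overnight. Stained with anti-p-p65 (1:1000, 2 h), then Alexa Fluor 546 secondary for 1 h. Nuclei stained with 5 µM Hoechst 33258. Fluorescence intensity quantified by confocal microscopy.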"}, "TLR4 [6]": {"test_system": "TLR4", "assay": "Quantitative RT-PCR, LPS-stimulated THP-1 cells", "format": "cell-based, human", "conditions": "TIP3 50 μM 1 h, then LPS 4 h; normalized to GAPDH", "summary_of_the_method": "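THP-1 cells pretreated with test compound (50 μM) for 1 h, then LPS (100 ng/ml) added for 4 h. Total RNA extracted with TRIzol and cDNA synthesised. SYBR Green qPCR run with primers for IL-1β, IL-6, IL-8, TNF-α, with β-actin and GAPDH as references. Relative expression calculated by the ΔΔCt method.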"}, "HEK-Blue™ hTLR4 cells": {"test_system": "HEK-Blue™ hTLR4 cells", "assay": "MTT cell viability, HEK-Blue hTLR4 cells", "format": "cell-based, human", "conditions": "n ≥ 3", "summary_of_the_method": "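MTT colourimetric viability assay. HEK-Blue hTLR4 cells (high-glucose DMEM, 10% FBS, normocin) seeded at 5 × 10^4/well. RAW264.7 cells seeded at 2 × 10^5/well. Both grown overnight before exposure to test compound.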"}, "TLR3 [7]": {"test_system": "TLR3", "assay": "Cytokine ELISA, poly", "format": "cell-based, mouse", "conditions": "mBMDMs, poly(I:C)", "summary_of_the_method": "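Bone marrow flushed from femurs and tibiae of C57BL/6J mice (6–7 weeks). Cultured in DMEM/10% FBS with M-CSF (25 ng/ml) for 3–4 days, detached with trypsin-EDTA, replated, and used 24 h later. Seeded and grown overnight, stimulated with poly(I:C) plus test compound. Secreted IFN-β measured after 24 h by mouse IFN-β ELISA.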"}, "TLR2/6": {"test_system": "TLR2/6", "assay": "TNF-α secretion, FSL-1-stimulated RAW264.7 cells", "format": "cell-based, murine", "conditions": "TIP3 at 50 μM", "summary_of_the_method": "as §1"}, "CIA mice": {"test_system": "CIA mice", "assay": "Micro-CT and histology of knee joints, CIA model", "format": "in vivo, mouse (DBA/1 J)", "summary_of_the_method": "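DBA/1J collagen-induced arthritis mice, dosed i.p. daily from day 22. Knee bone samples fixed in 10% formalin and scanned by in vivo micro-CT. Bone mineral density measured at 1 mm below the top of the tibia within a set region of interest. Joint sections stained with H&E and examined for synovial hyperplasia, pannus, immune-cell infiltration and joint-space narrowing.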"}, "TLR4 [8]": {"test_system": "TLR4", "assay": "NO secretion assay, LPS-stimulated mBMDMs", "format": "cell-based, mouse", "summary_of_the_method": "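Bone marrow macrophages from C57BL/6J femurs/tibiae, differentiated with M-CSF (25 ng/ml) for 3–4 days and replated 24 h before use. Seeded at 2 × 10^5/well, grown overnight. Pretreated with test compound for 1 h, then co-treated with LPS. Extracellular NO in supernatant measured with a nitric oxide detection kit by absorbance at 550 nm.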"}, "[9]": {"test_system": "TNFR-mediated NLRP3 inflammasome", "assay": "NLRP3 inflammasome activation, IL-1β secretion, TNF-α-primed THP-1 cells", "format": "cell-based", "conditions": "THP-1 primed with recombinant human TNF-α, activated with Nigericin"}, "[10]": {"test_system": "TLR4-mediated NLRP3 inflammasome", "assay": "NLRP3 inflammasome activation, IL-1β secretion, LPS-primed THP-1 cells", "format": "cell-based, human", "conditions": "THP-1 primed with LPS, activated with Nigericin; n ≥ 3"}, "TLR3 [11]": {"test_system": "TLR3", "assay": "Cytokine ELISA, poly", "format": "cell-based, human", "conditions": "hMNCs, poly(I:C)", "summary_of_the_method": "as §2"}, "TLR4 [12]": {"test_system": "TLR4", "assay": "Cytokine ELISA, LPS-stimulated RAW264.7 cells", "format": "cell-based, murine", "conditions": "n ≥ 3", "summary_of_the_method": "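Murine macrophages seeded at 2 × 10^5/well (96-well) or 5 × 10^5/well (24-well) and grown overnight, then treated with test compound and LPS. After 24 h treatment, secreted IFN-β was measured by pre-coated mouse IFN-β ELISA. Mouse IL-6 and mouse TNF-α were measured by ELISA kits.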"}}}
{"sequence": "DYDVCVCH [TIP3]", "values": [{"measurement": "intracellular NO", "setting": "TLR4 [1]; DAF-FM", "value": "significantly inhibited"}, {"measurement": "intracellular ROS", "setting": "TLR4 [1]; DCF-DA", "value": "significantly inhibited"}, {"measurement": "TNF-α secretion mediated by TLR9", "setting": "TLR9", "value": "somewhat weak inhibition"}, {"measurement": "TLR4-mediated IL-6 secretion", "setting": "TLR4 [2]", "value": "significantly inhibited"}, {"measurement": "TLR4-mediated TNF-α secretion", "setting": "TLR4 [2]", "value": "significantly inhibited"}, {"measurement": "poly(I:C)-induced IFN-α secretion", "setting": "TLR3 [3]", "value": "also inhibited"}, {"measurement": "poly(I:C)-induced IFN-β secretion", "setting": "TLR3 [3]", "value": "also inhibited"}, {"measurement": "poly(I:C)-induced IL-6 secretion", "setting": "TLR3 [3]", "value": "also inhibited"}, {"measurement": "TLR3-mediated TNF-α secretion", "setting": "TLR3 [3]; poly(I:C)", "value": "significantly diminished the TLR3-mediated TNF-α secretion in a dose-dependent manner"}, {"measurement": "activation of ATF3", "setting": "TLR4 [4]", "value": "hindered the activation of NF-κB and ATF3"}, {"measurement": "activation of NF-κB", "setting": "TLR4 [4]", "value": "hindered the activation of NF-κB"}, {"measurement": "phosphorylation of ERK", "setting": "TLR4 [4]", "value": "inhibited the phosphorylation of MAPKs, including ERK, JNK, and p38"}, {"measurement": "phosphorylation of IRF3", "setting": "TLR4 [4]", "value": "hindered the activation of NF-κB and ATF3 and the phosphorylation of IRF3"}, {"measurement": "phosphorylation of JNK", "setting": "TLR4 [4]", "value": "inhibited the phosphorylation of MAPKs, including ERK, JNK, and p38"}, {"measurement": "phosphorylation of p38", "setting": "TLR4 [4]", "value": "inhibited the phosphorylation of MAPKs, including ERK, JNK, and p38"}, {"measurement": "LPS-induced p65 phosphorylation (confocal)", "setting": "TLR4 [5]", "value": "decreased the LPS-induced p65 phosphorylation"}, {"measurement": "IL-1β mRNA expression", "setting": "TLR4 [6]", "value": "inhibited LPS-induced mRNA expression"}, {"measurement": "IL-6 mRNA expression", "setting": "TLR4 [6]", "value": "inhibited LPS-induced mRNA expression"}, {"measurement": "IL-8 mRNA expression", "setting": "TLR4 [6]", "value": "inhibited LPS-induced mRNA expression of these cytokines and of IL-8"}, {"measurement": "TNF-α mRNA expression", "setting": "TLR4 [6]", "value": "inhibited LPS-induced mRNA expression"}, {"measurement": "cell viability / cytotoxicity", "setting": "HEK-Blue™ hTLR4 cells; 12·5 to 50 μM", "value": "did not show any significant cytotoxicity"}, {"measurement": "cell viability / cytotoxicity", "setting": "HEK-Blue™ hTLR4 cells; high concentration, 100 μM", "value": "slight cytotoxicity"}, {"measurement": "TLR3-mediated IFN-β secretion", "setting": "TLR3 [7]", "value": "suppressed"}, {"measurement": "TNF-α secretion mediated by TLR2/6", "setting": "TLR2/6", "value": "somewhat weak inhibition"}, {"measurement": "bone destruction recovery (knee joint)", "setting": "CIA mice; TIP3 10 nmol/g, micro-CT", "value": "remarkable recovery from the bone destruction"}, {"measurement": "inflammation score", "setting": "CIA mice; TIP3-treated CIA mice, Fig. 4j synovial hyperplasia score", "value": "significantly lower inflammation score"}, {"measurement": "synovial hyperplasia score", "setting": "CIA mice; prolonged TIP3 treatment", "value": "substantially reduces inflammation"}, {"measurement": "LPS-induced extracellular NO", "setting": "TLR4 [8]", "value": "significant reduction"}, {"measurement": "IL-1β secretion", "setting": "[9]", "value": "not in the TNF-α-primed cells"}, {"measurement": "IL-1β secretion", "setting": "[10]", "value": "dose-dependently inhibits IL-1β secretion in LPS-primed cells"}, {"measurement": "TLR3-mediated TNF-α secretion", "setting": "TLR3 [11]", "value": "significantly inhibited"}, {"measurement": "LPS-induced IFN-α secretion", "setting": "TLR4 [12]", "value": "significantly prevented in vitro production of proinflammatory cytokines (TNF-α and IL-6) and IFN-α and -β in a dose-dependent manner"}, {"measurement": "LPS-induced IFN-β secretion", "setting": "TLR4 [12]", "value": "significantly prevented in vitro production of proinflammatory cytokines (TNF-α and IL-6) and IFN-α and -β in a dose-dependent manner"}, {"measurement": "LPS-induced IL-6 secretion", "setting": "TLR4 [12]", "value": "significantly prevented in vitro production of proinflammatory cytokines (TNF-α and IL-6) and IFN-α and -β in a dose-dependent manner"}, {"measurement": "LPS-induced TNF-α secretion", "setting": "TLR4 [12]", "value": "significantly prevented in vitro production of proinflammatory cytokines (TNF-α and IL-6) and IFN-α and -β in a dose-dependent manner"}]}
